# Assay results pooled from the literature.
# Lines come from different studies, so protocols differ.
# Organism: Pseudomonas aeruginosa
# Read-out: microbial growth
Structure (SMILES),method,strain,notes,MIC
CCOC(=O)c1nnn(-c2cccc(NC(=O)Nc3ccc(Cl)c(Cl)c3)c2)c1C,broth dilution,ATCC27853,,> 64 µg/mL
C[C@@H](O)[C@H]1C(=O)N2C(C(=O)O)=C(S[C@@H]3CN[C@H](C(=O)N(C)C)C3)[C@H](C)[C@H]12,,,,2 µg/mL
C[C@H]1COCCN1c1nc(NCc2cccnc2C(F)(F)F)c2cccnc2n1,broth dilution,NCTC13437,,64 µg/mL
C[n+]1c(/C=C/c2ccc(O)cc2)cc(/C=C2\Sc3ccccc3N2CCCN2CCOCC2)c2ccccc21.[I-],broth dilution,ATCCBAA2108,drug-resistant strain,> 64 µg/mL
CCCCCCC#Cc1cncc(-c2nnc(Sc3ccc([N+](=O)[O-])cc3[N+](=O)[O-])n2C)c1,,,,≥ 20 µg/mL
COC(=O)c1cc(-c2cccc(NC(=O)Nc3cc(OC)ccc3OC)c2)on1,broth dilution,ATCC27853,,> 64 µg/mL
C[n+]1c(/C=C/c2c[nH]c3ccccc23)cc(/C=C2\Sc3ccccc3N2CCCN2CCCC2)c2ccccc21.[I-],broth dilution,ATCCBAA2108,drug-resistant strain,32 µg/mL
COC(=O)c1cc(-c2cccc(NC(=S)Nc3ccc(OC)cc3)c2)on1,broth dilution,ATCC27853,,> 64 µg/mL
C[n+]1c(/C=C/c2c[nH]c3ccccc23)cc(/C=C2\Sc3ccccc3N2CCCN2CCOCC2)c2ccccc21.[I-],broth dilution,ATCCBAA2108,drug-resistant strain,> 64 µg/mL
COC(=O)c1cc(-c2cccc(NC(=O)Nc3ccccc3F)c2)on1,broth dilution,ATCC27853,,> 64 µg/mL
Nc1nc(-c2ccc(NC(=O)Nc3cccc(-c4c[nH]c(N)n4)c3F)cc2F)c[nH]1,broth dilution,PAO1,,> 200 µM
Cc1cc(/C=C2\Sc3ccccc3N2CCCN2CCCCC2)c2ccccc2[n+]1C.[I-],broth dilution,ATCCBAA2108,drug-resistant strain,64 µg/mL
CCCCCCCCCCCC(=O)OC[C@H]1O[C@@H](n2cc(C)c(=O)[nH]c2=O)C[C@@H]1O,broth dilution,,,8 µg/mL
CCCCCCNC(=S)Nc1cccc(-c2cc(C(=O)OC)no2)c1,broth dilution,ATCC27853,,> 64 µg/mL
CC1(C)SC2C(NC(=O)C(NC(=O)C3=C(O)CN(c4ccccc4)C3=O)c3ccccc3)C(=O)N2C1C(=O)O (stereo not drawn),,,,100 µg/mL
